Measurements: ChEMBL document CHEMBL5390308, “Stapling Amantadine to Melanostatin Neuropeptide: Discovery of Potent Positive Allosteric Modulators of the D2 Receptors” (ACS Med Chem Lett, 2023)
pEC50: −log10 of the molar value. Calls of active or inactive are those of the source. The calls are words filed in the database; no cut-off is given here. Where a SMILES comes first, the peptide text is derived from it.

Columns and labels:
[1] = Lipophilicity, logP of the compound in Octan-1-ol/water by shake-flask method; format: physicochemical
D(2) dopamine receptor [2] = target: T1, D(2) dopamine receptor (Homo sapiens, UniProt P14416); test: (§1) Positive allosteric modulator activity at human dopamine D2 receptor expressed in CHO cells assessed as reduction in forskolin-stimulated cAMP level at 1 nM preincubated for 10 mins followed by forskolin addition measured after 5 mins in presence of dopamine by HTRF assay; format: functional, cell-based; settings: time 15.0 min
T1 sequence (P14416 whole entry): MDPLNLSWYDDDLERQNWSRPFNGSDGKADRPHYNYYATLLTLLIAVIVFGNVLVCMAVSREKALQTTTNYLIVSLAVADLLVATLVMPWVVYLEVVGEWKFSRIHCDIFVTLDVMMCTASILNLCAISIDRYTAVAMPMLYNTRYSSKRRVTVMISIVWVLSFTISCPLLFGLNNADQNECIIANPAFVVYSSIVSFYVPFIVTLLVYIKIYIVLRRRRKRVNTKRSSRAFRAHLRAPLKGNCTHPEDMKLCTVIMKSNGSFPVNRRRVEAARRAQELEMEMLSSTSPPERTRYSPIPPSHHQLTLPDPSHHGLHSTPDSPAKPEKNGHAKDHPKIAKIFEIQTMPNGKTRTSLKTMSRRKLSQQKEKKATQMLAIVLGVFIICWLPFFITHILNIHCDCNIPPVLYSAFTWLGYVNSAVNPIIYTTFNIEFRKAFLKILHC
Method in brief: (§2)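 Dopamine concentration–response curves run alone or with a fixed compound concentration (0.01 or 1 nM) in human D2R-expressing CHO cells. Forskolin-stimulated cAMP inhibition read by HTRF. Dopamine EC50 and Emax derived from the curves. Three independent experiments in duplicate, mean ± SD.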

[3] = Neurotoxicity in human SH-SY5Y cells at 200 uM incubated for 48 hrs by MTT assay relative to control; format: functional
Method in brief: (§3)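 SH-SY5Y neuroblastoma cells differentiated 6 days with retinoic acid and TPA. Exposed 48 h to compound at 200 μM dissolved in DMSO (0.5% final), with 6-OHDA at 125 μM in PBS as positive control. MTT reduction read-out as % of control. 14–16 wells from 4 independent experiments, mean ± SD; ANOVA with Tukey post hoc test.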

D(2) dopamine receptor [4] = target: T1, D(2) dopamine receptor; test: as §1, with “level by measuring maximum efficacy” for “level”, “at 0.01” for “at 1”, “assay relative to control” for “assay”; format: functional, cell-based; settings: filed as positive allosteric modulator, time 15.0 min; method in brief: as §2
D(2) dopamine receptor [5] = target: T1, D(2) dopamine receptor; test: Agonist activity at human dopamine D2 receptor expressed in CHO cells assessed as reduction in forskolin-stimulated cAMP level at 1 to 1000 nM preincubated for 10 mins followed by forskolin addition measured after 5 mins by HTRF assay; format: functional, cell-based; settings: dose 1-1000 nM, time 15.0 min
Method in brief: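 Agonist mode, without dopamine, in CHO cells expressing human D2R. Compound tested at 1 nM to 1 μM, with dopamine as positive control. Read-out is inhibition of forskolin-stimulated cAMP accumulation by HTRF. Mean ± standard deviation of three independent measurements.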

D(2) dopamine receptor [6] = target: T1, D(2) dopamine receptor; test: as §1, with “level” for “level at 1 nM”, “assay (reference value: 87.08 +/- 24.87 nM)” for “assay”; format: functional, cell-based; method in brief: as §2
D(2) dopamine receptor [7] = target: T1, D(2) dopamine receptor; test: (§4) Positive allosteric modulator activity at human dopamine D2 receptor expressed in CHO cells assessed as fold increase in dopamine potentiation by measuring reduction of forskolin-stimulated cAMP level at 0.01 nM preincubated for 10 mins followed by forskolin addition measured after 5 mins in presence of dopamine by HTRF assay; format: functional, cell-based; settings: filed as positive allosteric modulator, time 15.0 min; method in brief: as §2
D(2) dopamine receptor [8] = target: T1, D(2) dopamine receptor; test: (§5) Positive allosteric modulator activity at human dopamine D2 receptor expressed in CHO cells assessed as reduction in forskolin-stimulated cAMP level at 0.01 nM preincubated for 10 mins followed by forskolin addition measured after 5 mins in presence of dopamine by HTRF assay relative to control; format: functional, cell-based; parameters: scale not given: the % may be the effect or the level left; settings: time 15.0 min
Method in brief: (§6)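 CHO cells expressing human D2R, assayed in the presence of 0.1 μM dopamine. Compounds screened between 0.01 nM and 10 μM. Inhibition of forskolin-stimulated cAMP measured by HTRF and expressed as % increase over the 0.1 μM dopamine effect. Mean ± SD of three independent measurements; Student's t-test, p < 0.05.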

D(2) dopamine receptor [9] = target: T1, D(2) dopamine receptor; test: Positive allosteric modulator activity at human dopamine D2 receptor expressed in CHO cells assessed as reduction in forskolin-stimulated cAMP level at 0.01 nM preincubated for 10 mins followed by forskolin addition measured after 5 mins in presence of dopamine by HTRF assay; format: functional, cell-based; settings: time 15.0 min; method in brief: as §6
D(2) dopamine receptor [10] = target: T1, D(2) dopamine receptor; test: as §4, with “1” for “0.01”; format: functional, cell-based; settings: filed as positive allosteric modulator, time 15.0 min
Method in brief: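 CHO cells stably expressing human D2R. Dopamine concentration–response curves were run with or without modulator at a fixed concentration. D2R activation was read as inhibition of forskolin-stimulated cAMP accumulation by HTRF. The fold shift was derived from DA EC50 values, with Emax also fitted. Three independent experiments, each in duplicate, mean ± SD.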

D(2) dopamine receptor [11] = target: T1, D(2) dopamine receptor; test: as §5, with “level by measuring maximum efficacy” for “level”, “1” for “0.01”; format: functional, cell-based; settings: filed as positive allosteric modulator, time 15.0 min; method in brief: as §2
D(2) dopamine receptor [12] = target: T1, D(2) dopamine receptor; test: as §5, with “level by measuring maximum efficacy” for “level”, “10” for “0.01”; format: functional, cell-based; parameters: scale not given: the % may be the effect or the level left; settings: time 15.0 min; method in brief: as §6
[13] = Neurotoxicity in human SH-SY5Y cells at 125 uM incubated for 48 hrs by MTT assay relative to control; format: functional
Method in brief: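 SH-SY5Y cells pre-differentiated 6 days with retinoic acid and TPA. 6-OHDA freshly prepared in sterile PBS, tested at 125 μM for 48 h; DMSO-solubilised test agents were run alongside (DMSO 0.5% final). Viability read by MTT reduction, expressed as % of control. 14–16 wells, 4 independent experiments; ANOVA with Tukey post hoc versus control.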

SH-SY5Y = test: Neurotoxicity in human SH-SY5Y cells at 200 uM incubated for 48 hrs by MTT assay; format: functional, cell-based; method in brief: as §3

| Structure (SMILES) | logP [1] | Activity (D(2) dopamine receptor [2]) | Activity [3] [%] | Emax (D(2) dopamine receptor [4]) [%] | Activity (D(2) dopamine receptor [5]) | pEC50 (D(2) dopamine receptor [6]) | fold change (FC) (D(2) dopamine receptor [7]) | Activity (D(2) dopamine receptor [8]) [%] | Activity (D(2) dopamine receptor [9]) | fold change (FC) (D(2) dopamine receptor [10]) | Emax (D(2) dopamine receptor [11]) [%] | Activity (D(2) dopamine receptor [12]) [%] | Activity [13] [%] | Activity (SH-SY5Y) |
| --- | --- | --- | --- | --- | --- | --- | --- | --- | --- | --- | --- | --- | --- | --- |
| CC(C)C[C@H](NC(=O)[C@@H]1CCCN1C(=O)OC(C)(C)C)C(=O)NCC(=O)NC12CC3CC(CC(C3)C1)C2 | 2.62 | inactive | 89.73 | 100 | inactive | 7.75 | 4.9 | 15.3 |  |  |  |  |  |  |
| CC(C)C[C@H](NC(=O)[C@@H]1CCCN1)C(=O)NCC(N)=O (H-Pro-Leu-Gly-NH2) | -0.56 |  | 94.09 |  |  |  |  |  | inactive | 3.7 | 100 | 31.9 |  |  |
| NCCc1cc(O)c(O)cc1O [OXIDOPAMINE] |  |  |  |  |  |  |  |  |  |  |  |  | 58.27 |  |
| CC(C)C[C@H](NC(=O)[C@@H]1CCCN1)C(=O)NCC(=O)NC12CC3CC(CC(C3)C1)C2 |  | inactive |  | 100 | inactive | 7.58 | 3.3 | 10.3 |  |  |  |  |  | inactive |
